Results taken from ChEMBL document CHEMBL1649531, “In vitro activity of garenoxacin against Streptococcus pneumoniae mutants with characterized resistance mechanisms” (2009).
In brackets after ≈: the same amount, converted by molar mass.

What was measured:
Assay type in all cases: functional
Streptococcus pneumoniae [1] = experiment: Antibacterial activity against Streptococcus pneumoniae S001 harboring parC Asp83Asn mutant and wild-type gyrA genes assessed as mutation prevention concentration after 48 hrs
How it was run: (§1)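 A 200 μl culture at 10 log10 CFU/ml was spread on Mueller-Hinton II agar with 5% sheep blood containing drug at a range of concentrations, then incubated at 37°C in 5% CO2. MPC was taken as the lowest concentration preventing colony formation after 48 h. Determinations were done in duplicate.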

Streptococcus pneumoniae [2] = experiment: Antibacterial activity against Streptococcus pneumoniae W001 harboring wild-type parC and gyrA genes assessed as mutation prevention concentration after 48 hrs; how it was run: as §1
Streptococcus pneumoniae [3] = experiment: Antibacterial activity against Streptococcus pneumoniae S004 harboring wild-type parC and gyrA Gly85Asn mutant genes assessed as mutation prevention concentration after 48 hrs; how it was run: as §1
Streptococcus pneumoniae [4] = experiment: Antibacterial activity against Streptococcus pneumoniae D002 harboring parC Ser79Phe and gyrA Ser81Phe mutant genes assessed as mutation prevention concentration after 48 hrs; how it was run: as §1
Streptococcus pneumoniae [5] = experiment: Antibacterial activity against Streptococcus pneumoniae S002 harboring parC Ser79Phe mutant and wild-type gyrA genes assessed as mutation prevention concentration after 48 hrs; how it was run: as §1
Streptococcus pneumoniae [6] = experiment: Antibacterial activity against Streptococcus pneumoniae D001 harboring parC Ser79Phe and gyrA Gly85Lys mutant genes assessed as mutation prevention concentration after 48 hrs; how it was run: as §1
Streptococcus pneumoniae [7] = experiment: Antibacterial activity against Streptococcus pneumoniae W002 harboring wild-type parC and gyrA genes assessed as mutation prevention concentration after 48 hrs; how it was run: as §1
Streptococcus pneumoniae [8] = experiment: Antibacterial activity against Streptococcus pneumoniae S003 harboring wild-type parC and gyrA Ser81Phe mutant genes assessed as mutation prevention concentration after 48 hrs; how it was run: as §1
Streptococcus pneumoniae [9] = experiment: Antibacterial activity against Streptococcus pneumoniae S004 harboring wild-type parC and gyrA Gly85Asn mutant genes
Streptococcus pneumoniae [10] = experiment: Antibacterial activity against Streptococcus pneumoniae S001 harboring parC Asp83Asn mutant and wild-type gyrA genes
Streptococcus pneumoniae [11] = experiment: Antibacterial activity against Streptococcus pneumoniae D001 harboring parC Ser79Phe and gyrA Gly85Lys mutant genes
Streptococcus pneumoniae [12] = experiment: Antibacterial activity against Streptococcus pneumoniae S002 harboring parC Ser79Phe mutant and wild-type gyrA genes
Streptococcus pneumoniae [13] = experiment: Antibacterial activity against Streptococcus pneumoniae W002 harboring wild-type parC and gyrA genes
Streptococcus pneumoniae [14] = experiment: Antibacterial activity against Streptococcus pneumoniae W001 harboring wild-type parC and gyrA genes
Streptococcus pneumoniae [15] = experiment: Antibacterial activity against Streptococcus pneumoniae S003 harboring wild-type parC and gyrA Ser81Phe mutant genes
Streptococcus pneumoniae [16] = experiment: Antibacterial activity against Streptococcus pneumoniae D002 harboring parC Ser79Phe and gyrA Ser81Phe mutant genes

SMILES	Activity (Streptococcus pneumoniae [1])	Activity (Streptococcus pneumoniae [2])	Activity (Streptococcus pneumoniae [3])	Activity (Streptococcus pneumoniae [4])	Activity (Streptococcus pneumoniae [5])	Activity (Streptococcus pneumoniae [6])	Activity (Streptococcus pneumoniae [7])	Activity (Streptococcus pneumoniae [8])	MIC (Streptococcus pneumoniae [9])	MIC (Streptococcus pneumoniae [10])	MIC (Streptococcus pneumoniae [11])	MIC (Streptococcus pneumoniae [12])	MIC (Streptococcus pneumoniae [13])	MIC (Streptococcus pneumoniae [14])	MIC (Streptococcus pneumoniae [15])	MIC (Streptococcus pneumoniae [16])
C[C@H]1COc2c(N3CCN(C)CC3)c(F)cc3c(=O)c(C(=O)O)cn1c23.C[C@H]1COc2c(N3CCN(C)CC3)c(F)cc3c(=O)c(C(=O)O)cn1c23.O [LEVOFLOXACIN]	16 µg/mL	2 µg/mL	32 µg/mL	128 µg/mL	16 µg/mL	128 µg/mL	2 µg/mL	32 µg/mL								
COc1c(N2CCNC(C)C2)c(F)cc2c(=O)c(C(=O)O)cn(C3CC3)c12 (centres undefined) [GATIFLOXACIN]	4 µg/mL	0.5 µg/mL	8 µg/mL	16 µg/mL	4 µg/mL	16 µg/mL	0.5 µg/mL	8 µg/mL	0.25 µg/mL (≈ 0.666 µM)	0.25 µg/mL (≈ 0.666 µM)	4 µg/mL (≈ 10.7 µM)	0.12 µg/mL (≈ 0.32 µM)	0.12 µg/mL (≈ 0.32 µM)	0.12 µg/mL (≈ 0.32 µM)	0.12 µg/mL (≈ 0.32 µM)	8 µg/mL (≈ 21.3 µM)
